Results published in PMC9352169 (ACS Omega, 2022).
Where “and” joins values, the source holds several entries; their conditions need not be identical. Identical values can stand only once.

Columns and labels:
[1] = Substitution kinetics of chlorides by L-methionine; format: physicochemical; details: Nu = L-Met, 35 °C, pH 7.2; for k2^1st × 10^1: first step; for k1^2nd × 10^4: second step (ring closure)
Outline: (§1)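 Chloride substitution was followed by UV-vis under pseudo-first-order conditions: complex 50 μM with the nucleophile in ≥20-fold excess, in 5 mM Tris–HCl/50 mM NaCl, pH 7.2. Complex stocks were 5 mM in 5% DMF. Runs spanned 25–55 °C at 10 °C intervals, and the Tu trace was taken at 524 nm. Rate constants came from kobs vs [nucleophile] plots, with activation parameters from temperature dependence.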

BSA = BSA (Bos taurus, UniProt P02769); experiment: BSA fluorescence quenching titration; format: binding, bovine; details: for Ksv × 10^–5: BSA 1.08 μM; for Ksv × 10^–5 / Decrease in initial BSA fluorescence: λem = 348 nm; for kq × 10^–13: BSA quenching; for KF × 10^–5 / n (number of binding sites): BSA, Scatchard; for Decrease in initial BSA fluorescence: pH 7.2
Chain of BSA (P02769 25-607): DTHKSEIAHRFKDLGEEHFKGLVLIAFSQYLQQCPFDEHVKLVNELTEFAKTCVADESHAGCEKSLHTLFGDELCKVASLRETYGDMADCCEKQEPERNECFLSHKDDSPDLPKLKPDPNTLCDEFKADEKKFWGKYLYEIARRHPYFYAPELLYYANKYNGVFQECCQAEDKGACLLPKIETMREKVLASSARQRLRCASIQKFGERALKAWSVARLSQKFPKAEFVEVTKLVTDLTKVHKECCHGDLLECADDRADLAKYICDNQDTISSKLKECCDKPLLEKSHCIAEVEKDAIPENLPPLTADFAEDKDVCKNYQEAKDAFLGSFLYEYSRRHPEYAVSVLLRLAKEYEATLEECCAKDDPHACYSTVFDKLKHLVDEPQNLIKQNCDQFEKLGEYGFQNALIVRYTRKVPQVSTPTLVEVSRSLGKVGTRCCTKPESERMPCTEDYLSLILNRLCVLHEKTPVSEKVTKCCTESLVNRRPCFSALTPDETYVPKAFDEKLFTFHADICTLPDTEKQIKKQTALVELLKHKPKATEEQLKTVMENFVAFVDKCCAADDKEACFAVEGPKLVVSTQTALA
Outline: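 Complex stocks were 5 mM in DMSO, diluted in buffer, and samples were incubated about 14 h at 37 °C before reading. Emission was read at 348 nm and checked for inner-filter effects by UV-vis. Data were fitted by Stern–Volmer and Scatchard analysis.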

normal Vero cell line = experiment: MTT cytotoxicity assay, Vero; format: cell-based; details: read-out: IC50 normal Vero, 24 h incubation, n = 3
Outline: (§2)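 MTT viability assay. Vero cells were grown in MEM and MCF-7 cells in DMEM, both with 10% FBS and penicillin/streptomycin, at 37 °C and 5% CO2. Cells were exposed 24 h to test complex at 2, 4, 8, 16, 32 and 64 (DMSO stock). Viability was expressed relative to untreated control and IC50 computed. Values are mean ± SD of three independent experiments. SI = IC50 Vero / IC50 MCF-7.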

EtBr + CT-DNA adduct = experiment: Fluorescence EtBr exchange titration on CT-DNA; format: binding, calf; details: for n (number of binding sites) / KF × 10^–4 (Scatchard binding constant) / Kapp × 10^–6 (apparent binding constant) / Ksv × 10^–4 (Stern–Volmer quenching constant) / kq × 10^–12 (bimolecular quenching rate constant): EtBr exchange; for n (number of binding sites): Scatchard; for KF × 10^–4 (Scatchard binding constant) / Kapp × 10^–6 (apparent binding constant) / Ksv × 10^–4 (Stern–Volmer quenching constant) / kq × 10^–12 (bimolecular quenching rate constant) / Decrease in initial EtBr+CT-DNA fluorescence: pH 7.2; for Decrease in initial EtBr+CT-DNA fluorescence: λem = 596 nm, λex = 510 nm
Outline: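 Competitive EtBr displacement used EtBr 20.0 μM and CT-DNA 20.0 μM with test complex added at 0–150 μM, in 5 mM Tris/50 mM NaCl, pH 7.2. Samples were equilibrated about 14 h at 37 °C. Emission was 596 nm (excitation 510 nm), with inner-filter check. Data were analysed as Stern–Volmer Io/I vs [Q] and Scatchard log[(Io–I)/I] vs log[Q].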

CT-DNA = CT-DNA UV-vis absorption titration; format: binding, calf; details: Van't Hoff equation ΔG = −RT lnKb
Outline: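 UV-vis titration of test complex (14 μM) with CT-DNA (0–90 μM) in 5 mM Tris–HCl/50 mM NaCl, pH 7.2. Complex came from a 5 mM DMSO stock diluted in buffer, and samples were equilibrated about 14 h at 37 °C. The binding constant came from absorbance changes, and ΔG from it.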

zebrafish embryos [2] = experiment: Zebrafish embryo acute toxicology; format: in vivo, Danio rerio; details: for morphological changes in zebrafish embryos: even at 90 M (printed); for morphological changes in zebrafish embryos / LC50 / drop of survival rate when the concentration increased from 15 to 90 μM: 96 hpf; for LC50: zebrafish embryos
[3] = Substitution kinetics of chlorides by thiourea; format: physicochemical; details: Nu = Tu, 35 °C; for k2^1st × 10^1: first step; for k2^1st × 10^1 / k2^2nd × 10^2: pH 7.2; for k–1^2nd × 10^5: second step back reaction; for k2^2nd × 10^2: second step
Outline: as §1

[4] = tested on: guanosine-5′-monophosphate, 5′-GMP; experiment: Substitution kinetics of chlorides by guanosine-5′-monophosphate; format: physicochemical; details: Nu = 5′-GMP, 35 °C; for k2^1st × 10^1: first step; for k2^1st × 10^1 / k2^2nd × 10^2: pH 7.2; for k–1^2nd × 10^5: second step back reaction; for k2^2nd × 10^2: second step
Outline: as §1

supercoiled pcDNA = experiment: Photoinduced pcDNA cleavage; format: biochemical; details: 250 μM complex + 0.1 μM pcDNA
[5] = tested on: human breast adenocarcinoma, MCF-7 cell line; experiment: MTT cytotoxicity assay, MCF-7; format: cell-based; details: for SI (IC50 of Vero cell line/IC50 of MCF-7 cell line): Vero vs MCF-7; for IC50: read-out: IC50 breast cancer MCF-7, MTT, 24 h incubation, n = 3
Outline: as §2

zebrafish embryos [6] = details: cited from earlier work

Molecule	k2^1st × 10^1 [1] [M^–1 s^–1]	k1^2nd × 10^4 [1]	experimental ΔG of binding with BSA (BSA) [kJ mol^–1]	Ksv × 10^–5 (BSA) [M^–1]	kq × 10^–13 (BSA) [M^–1 s^–1]	KF × 10^–5 (BSA) [M^–1]	n (number of binding sites) (BSA)	Decrease in initial BSA fluorescence (BSA)	IC50 (normal Vero cell line) [µM]	n (number of binding sites) (EtBr + CT-DNA adduct)	KF × 10^–4 (Scatchard binding constant) (EtBr + CT-DNA adduct) [M^–1]	Kapp × 10^–6 (apparent binding constant) (EtBr + CT-DNA adduct) [M^–1]	Ksv × 10^–4 (Stern–Volmer quenching constant) (EtBr + CT-DNA adduct) [M^–1]	kq × 10^–12 (bimolecular quenching rate constant) (EtBr + CT-DNA adduct) [M^–1 s^–1]	Decrease in initial EtBr+CT-DNA fluorescence (EtBr + CT-DNA adduct)	ΔG of binding with CT-DNA (CT-DNA) [kJ mol^–1]	morphological changes in zebrafish embryos (zebrafish embryos [2])	LC50 (zebrafish embryos [2]) [µM]	k2^1st × 10^1 [3] [M^–1 s^–1]	SI (IC50 of Vero cell line/IC50 of MCF-7 cell line) [5]	other results
[Cl-].[Cl-].[Pt+2].[Ru+2].c1ccc(-c2nc3ccccc3nc2-c2ccccn2)nc1.c1cnc2c(c1)ccc1cccnc12.c1cnc2c(c1)ccc1cccnc12 [C2, [(1,10-phenanthroline)2Ru(II)(μ-2,3-bis(2-pyridyl)quinoxaline)Pt(II)dichloride]^2+]	1.75 ± 0.18	1.02 ± 0.15 ^a s^–1	−31.55	2.26 ± 0.15	2.26 ± 0.24	1.16 ± 0.10	1.00 ± 0.05	≤ 17%	17.5 ± 1.9	0.99 ± 0.05	1.98 ± 0.11	6.25 ± 0.17	2.83 ± 0.13	1.23 ± 0.24	≤ 23%	−35 ± 2	did not induce any significant morphological changes	96.3 ± 1.4	4.26 ± 0.21	4.38	k–1^2nd × 10^5 [3]: 4.35 ± 0.09 s^–1; k2^2nd × 10^2 [3]: 8.65 ± 0.15 M^–1 s^–1; k2^1st × 10^1 [4]: 0.96 ± 0.13 M^–1 s^–1; k–1^2nd × 10^5 [4]: 0.84 ± 0.04 s^–1; k2^2nd × 10^2 [4]: 1.48 ± 0.08 M^–1 s^–1; % of NC (pcDNA cleavage) (supercoiled pcDNA): ~18%; IC50 [5]: 4 ± 1.1 µM
[Cl-].[Cl-].[Pt+2].[Ru+2].c1ccc(-c2nccnc2-c2ccccn2)nc1.c1cnc2c(c1)ccc1cccnc12.c1cnc2c(c1)ccc1cccnc12 [C1, [(1,10-phenanthroline)2Ru(II)(μ-2,3-bis(2-pyridyl)pyrazine)Pt(II)dichloride]^2+]	0.75 ± 0.11	0.37 ± 0.08 ^a s^–1	−31.02	1.84 ± 0.08	1.84 ± 0.16	0.47 ± 0.06	0.84 ± 0.03	up to 20%	19.3 ± 2.1	0.99 ± 0.04	1.00 ± 0.05	3.33 ± 0.11	1.59 ± 0.07	0.69 ± 0.19	up to 19%	−30 ± 3	did not induce any significant morphological changes	65.2 ± 1	1.45 ± 0.15	2.12	drop of survival rate when the concentration increased from 15 to 90 μM (zebrafish embryos [2]): 50%; k–1^2nd × 10^5 [3]: 1.04 ± 0.04 s^–1; k2^2nd × 10^2 [3]: 2.73 ± 0.10 M^–1 s^–1; k2^1st × 10^1 [4]: 0.34 ± 0.09 M^–1 s^–1; k–1^2nd × 10^5 [4]: 0.20 ± 0.02 s^–1; k2^2nd × 10^2 [4]: 0.75 ± 0.04 M^–1 s^–1; % of NC (pcDNA cleavage) (supercoiled pcDNA): ~24%; IC50 [5]: 9.1 ± 1.5 µM
cis-[Pt(NH3)2Cl2] [cisplatin, reference compound]	–	–	–	–	–	–	–	–	–	–	–	–	–	–	–	–	did not induce any significant morphological changes	181	–	4.02	% of survival rate (zebrafish embryos [2]; 15 μM, 96 h): over 90%; % of hatching rate (zebrafish embryos [2]; 90 μM, 96 h): about 6.7%; % of survival rate (zebrafish embryos [2]; 90 μM, 96 h): 60%; lethality in zebrafish (zebrafish embryos [6]; 400 μM): lethal outcome; toxicity in developing zebrafish embryos (zebrafish embryos [6]; under 15 μM, delayed hatching up to 120 hpf): nontoxic
[Cl-].[Cl-].[Pt+2].[Ru+2].c1ccc(-c2nc3cc4ccccc4cc3nc2-c2ccccn2)nc1.c1cnc2c(c1)ccc1cccnc12.c1cnc2c(c1)ccc1cccnc12 [C3, [(1,10-phenanthroline)2Ru(II)(μ-2,3-bis(2-pyridyl)benzo[g]quinoxaline)Pt(II)dichloride]^2+]	3.10 ± 0.26	2.08 ± 0.33 ^a s^–1	−31.97	2.65 ± 0.22	2.65 ± 0.33	6.64 ± 0.17	1.01 ± 0.07	≤ 10%	16.2 ± 1.7	1.00 ± 0.07	3.96 ± 0.17	8.00 ± 0.23	3.92 ± 0.19	1.70 ± 0.31	≤ 37%	−36 ± 3	did not induce any significant morphological changes	149	7.57 ± 0.29	5.55 and 5.23	% of survival rate (zebrafish embryos [2]; 15 μM, 96 h): 86.7%; embryos abnormal, difficulty growing into juvenile zebrafish (zebrafish embryos [2]; 45 μM or higher concentration): about 25%; % of survival rate (zebrafish embryos [2]; 90 μM, 96 h): 56.7%; drop of survival rate when the concentration increased from 15 to 90 μM (zebrafish embryos [2]): 30%; k–1^2nd × 10^5 [3]: 10.99 ± 0.13 s^–1; k2^2nd × 10^2 [3]: 14.53 ± 0.22 M^–1 s^–1; k2^1st × 10^1 [4]: 1.39 ± 0.15 M^–1 s^–1; k–1^2nd × 10^5 [4]: 2.22 ± 0.04 s^–1; k2^2nd × 10^2 [4]: 2.20 ± 0.10 M^–1 s^–1; % of NC (pcDNA cleavage) (supercoiled pcDNA): 17%; IC50 [5]: 3.1 ± 0.8 µM
